Active and inactive are the calls of the source. The rule behind the calls is not given here.
Tested on: Lepidium sativum
Assay: Inhibition of hypocotyl length of Lepidium sativum at 0.1 mM or 1 mM after 4 days relative to untreated control

Row | SMILES | inhibition (INH) [%]
1 | C=C1C(=O)O[C@H]2[C@H]1CCC(=C)[C@]13C[C@@H](O)C(=C)[C@]21OC(C)(C)O3 | >40

Tested on: Lepidium sativum
Assay: Inhibition of germination of Lepidium sativum at 0.1 mM or 1 mM after 4 days relative to untreated control
Parameters: scale not given: the % may be the effect or the level left

Row | SMILES | Activity [%]
2 | C=C1C(=O)O[C@H]2[C@H]1CCC(=C)[C@]13C[C@@H](O)C(=C)[C@]21OC(C)(C)O3 | 20

Tested on: Solanum lycopersicum
Assay: Inhibition of germination of Solanum lycopersicum cv. Tres Cantos (tomato) at 0.1 mM or 1 mM after 5 days relative to untreated control
Assay type: functional
Method in brief: (§1)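 Lettuce and tomato seeds, 25 per dish on filter paper, received 5 mL test solution. Incubation was 5 days in the dark at 25 °C, with four replicates per concentration. Solutions were made at 10^-3 or 10^-4 M in 10 mM MES, diluted serially, and adjusted to pH 6.0. Parallel controls were run. Results are % difference from control.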

Row | SMILES | inhibition
3 | C=C1C(=O)O[C@H]2[C@H]1CCC(=C)[C@]13C[C@@H](O)C(=C)[C@]21OC(C)(C)O3 | inactive

Tested on: Lactuca sativa
Assay: Inhibition of root length of Lactuca sativa cv. Roman (lettuce) at 0.1 mM or 1 mM after 5 days relative to untreated control
Assay type: functional
Method in brief: as §1

Row | SMILES | inhibition (INH) [%]
4 | C=C1C(=O)O[C@H]2[C@H]1CCC(=C)[C@]13C[C@@H](O)C(=C)[C@]21OC(C)(C)O3 | 20

Tested on: Lepidium sativum
Assay: Inhibition of root length of Lepidium sativum at 0.1 mM or 1 mM after 4 days relative to untreated control

Row | SMILES | inhibition (INH) [%]
5 | C=C1C(=O)O[C@H]2[C@H]1CCC(=C)[C@]13C[C@@H](O)C(=C)[C@]21OC(C)(C)O3 | >40

Tested on: Triticum aestivum
Assay: Inhibition of germination of Triticum aestivum cv. Cortex (wheat) at 0.1 mM or 1 mM after 5 days relative to untreated control
Assay type: functional
Method in brief: (§2)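 Wheat: 10 seeds per dish on filter paper with 5 mL test solution, 5 days in the dark at 25 °C, 10 replicates per concentration. Stock test solutions were 10^-3 or 10^-4 M in 10 mM MES, with lower levels made by dilution, all at pH 6.0. Parallel controls were run. Output is % difference from control.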

Row | SMILES | inhibition
6 | C=C1C(=O)O[C@H]2[C@H]1CCC(=C)[C@]13C[C@@H](O)C(=C)[C@]21OC(C)(C)O3 | inactive

Tested on: Allium cepa
Assay: Inhibition of hypocotyl length of Allium cepa cv. Valenciana (onion) at 0.1 mM or 1 mM after 7 days relative to untreated control

Row | SMILES | inhibition
7 | C=C1C(=O)O[C@H]2[C@H]1CCC(=C)[C@]13C[C@@H](O)C(=C)[C@]21OC(C)(C)O3 | inactive

Tested on: Triticum aestivum
Assay: Stimulation of root length of Triticum aestivum cv. Cortex (wheat) at 0.1 mM or 1 mM after 5 days relative to untreated control
Assay type: functional
Method in brief: as §2

Row | SMILES | Activity [%]
8 | C=C1C(=O)O[C@H]2[C@H]1CCC(=C)[C@]13C[C@@H](O)C(=C)[C@]21OC(C)(C)O3 | <20

Tested on: Lepidium sativum
Assay: Stimulation of root length of Lepidium sativum at 0.1 mM or 1 mM after 5 days relative to untreated control
Assay type: functional

Row | SMILES | Activity [%]
9 | C=C1C(=O)O[C@H]2[C@H]1CCC(=C)[C@]13C[C@@H](O)C(=C)[C@]21OC(C)(C)O3 | >40

Tested on: Triticum aestivum
Assay: Stimulation of germination of Triticum aestivum cv. Cortex (wheat) at 0.1 mM or 1 mM after 5 days relative to untreated control
Assay type: functional
Method in brief: as §2

Row | SMILES | Activity
10 | C=C1C(=O)O[C@H]2[C@H]1CCC(=C)[C@]13C[C@@H](O)C(=C)[C@]21OC(C)(C)O3 | inactive

Tested on: Lactuca sativa
Assay: Inhibition of hypocotyl length of Lactuca sativa cv. Roman (lettuce) at 0.1 mM or 1 mM after 5 days relative to untreated control
Assay type: functional
Method in brief: as §1

Row | SMILES | inhibition
11 | C=C1C(=O)O[C@H]2[C@H]1CCC(=C)[C@]13C[C@@H](O)C(=C)[C@]21OC(C)(C)O3 | inactive

Tested on: Triticum aestivum
Assay: Inhibition of root length of Triticum aestivum cv. Cortex (wheat) at 0.1 mM or 1 mM after 5 days relative to untreated control
Assay type: functional
Method in brief: as §2

Row | SMILES | inhibition (INH) [%]
12 | C=C1C(=O)O[C@H]2[C@H]1CCC(=C)[C@]13C[C@@H](O)C(=C)[C@]21OC(C)(C)O3 | <20

Tested on: Allium cepa
Assay: Inhibition of germination of Allium cepa cv. Valenciana (onion) at 0.1 mM or 1 mM after 5 days relative to untreated control
Assay type: functional

Row | SMILES | inhibition
13 | C=C1C(=O)O[C@H]2[C@H]1CCC(=C)[C@]13C[C@@H](O)C(=C)[C@]21OC(C)(C)O3 | inactive

Tested on: Allium cepa
Assay: Inhibition of root length of Allium cepa cv. Valenciana (onion) at 0.1 mM or 1 mM after 5 days relative to untreated control
Assay type: functional

Row | SMILES | inhibition
14 | C=C1C(=O)O[C@H]2[C@H]1CCC(=C)[C@]13C[C@@H](O)C(=C)[C@]21OC(C)(C)O3 | inactive

Tested on: Lactuca sativa
Assay: Stimulation of root length of Lactuca sativa cv. Roman (lettuce) at 0.1 mM or 1 mM after 5 days relative to untreated control
Assay type: functional
Method in brief: as §1

Row | SMILES | Activity [%]
15 | C=C1C(=O)O[C@H]2[C@H]1CCC(=C)[C@]13C[C@@H](O)C(=C)[C@]21OC(C)(C)O3 | 20

Tested on: Allium cepa
Assay: Stimulation of hypocotyl length of Allium cepa cv. Valenciana (onion) at 0.1 mM or 1 mM after 7 days relative to untreated control

Row | SMILES | Activity
16 | C=C1C(=O)O[C@H]2[C@H]1CCC(=C)[C@]13C[C@@H](O)C(=C)[C@]21OC(C)(C)O3 | inactive

Tested on: Solanum lycopersicum
Assay: Inhibition of root length of Solanum lycopersicum cv. Tres Cantos (tomato) at 0.1 mM or 1 mM after 5 days relative to untreated control
Assay type: functional
Method in brief: as §1

Row | SMILES | inhibition
17 | C=C1C(=O)O[C@H]2[C@H]1CCC(=C)[C@]13C[C@@H](O)C(=C)[C@]21OC(C)(C)O3 | inactive

Tested on: Solanum lycopersicum
Assay: Stimulation of germination of Solanum lycopersicum cv. Tres Cantos (tomato) at 0.1 mM or 1 mM after 5 days relative to untreated control
Assay type: functional
Method in brief: as §1

Row | SMILES | Activity
18 | C=C1C(=O)O[C@H]2[C@H]1CCC(=C)[C@]13C[C@@H](O)C(=C)[C@]21OC(C)(C)O3 | inactive

Tested on: Lepidium sativum
Assay: Stimulation of hypocotyl length of Lepidium sativum at 0.1 mM or 1 mM after 5 days relative to untreated control
Assay type: functional

Row | SMILES | Activity [%]
19 | C=C1C(=O)O[C@H]2[C@H]1CCC(=C)[C@]13C[C@@H](O)C(=C)[C@]21OC(C)(C)O3 | >40

Tested on: Triticum aestivum
Assay: Stimulation of hypocotyl length of Triticum aestivum cv. Cortex (wheat) at 0.1 mM or 1 mM after 5 days relative to untreated control
Assay type: functional
Method in brief: as §2

Row | SMILES | Activity [%]
20 | C=C1C(=O)O[C@H]2[C@H]1CCC(=C)[C@]13C[C@@H](O)C(=C)[C@]21OC(C)(C)O3 | <20

Tested on: Solanum lycopersicum
Assay: Stimulation of root length of Solanum lycopersicum cv. Tres Cantos (tomato) at 0.1 mM or 1 mM after 5 days relative to untreated control
Assay type: functional
Method in brief: as §1

Row | SMILES | Activity
21 | C=C1C(=O)O[C@H]2[C@H]1CCC(=C)[C@]13C[C@@H](O)C(=C)[C@]21OC(C)(C)O3 | inactive

Tested on: Lactuca sativa
Assay: Inhibition of germination of Lactuca sativa cv. Roman (lettuce) at 0.1 mM or 1 mM after 5 days relative to untreated control
Assay type: functional
Method in brief: as §1

Row | SMILES | inhibition (INH) [%]
22 | C=C1C(=O)O[C@H]2[C@H]1CCC(=C)[C@]13C[C@@H](O)C(=C)[C@]21OC(C)(C)O3 | <20

Tested on: Lactuca sativa
Assay: Stimulation of hypocotyl length of Lactuca sativa cv. Roman (lettuce) at 0.1 mM or 1 mM after 5 days relative to untreated control
Assay type: functional
Method in brief: as §1

Row | SMILES | Activity
23 | C=C1C(=O)O[C@H]2[C@H]1CCC(=C)[C@]13C[C@@H](O)C(=C)[C@]21OC(C)(C)O3 | inactive

Tested on: Allium cepa
Assay: Stimulation of root length of Allium cepa cv. Valenciana (onion) at 0.1 mM or 1 mM after 7 days relative to untreated control

Row | SMILES | Activity
24 | C=C1C(=O)O[C@H]2[C@H]1CCC(=C)[C@]13C[C@@H](O)C(=C)[C@]21OC(C)(C)O3 | inactive

Tested on: Lepidium sativum
Assay: Inhibition of germination of Lepidium sativum at 0.1 mM or 1 mM after 5 days relative to untreated control
Assay type: functional

Row | SMILES | inhibition (INH) [%]
25 | C=C1C(=O)O[C@H]2[C@H]1CCC(=C)[C@]13C[C@@H](O)C(=C)[C@]21OC(C)(C)O3 | 20

Tested on: Lactuca sativa
Assay: Stimulation of germination of Lactuca sativa cv. Roman (lettuce) at 0.1 mM or 1 mM after 5 days relative to untreated control
Assay type: functional
Method in brief: as §1

Row | SMILES | Activity [%]
26 | C=C1C(=O)O[C@H]2[C@H]1CCC(=C)[C@]13C[C@@H](O)C(=C)[C@]21OC(C)(C)O3 | <20

Tested on: Solanum lycopersicum
Assay: Inhibition of hypocotyl length of Solanum lycopersicum cv. Tres Cantos (tomato) at 0.1 mM or 1 mM after 5 days relative to untreated control
Assay type: functional
Method in brief: as §1

Row | SMILES | inhibition
27 | C=C1C(=O)O[C@H]2[C@H]1CCC(=C)[C@]13C[C@@H](O)C(=C)[C@]21OC(C)(C)O3 | inactive

Tested on: Triticum aestivum
Assay: Inhibition of hypocotyl length of Triticum aestivum cv. Cortex (wheat) at 0.1 mM or 1 mM after 5 days relative to untreated control
Assay type: functional
Method in brief: as §2

Row | SMILES | inhibition (INH) [%]
28 | C=C1C(=O)O[C@H]2[C@H]1CCC(=C)[C@]13C[C@@H](O)C(=C)[C@]21OC(C)(C)O3 | <20

Tested on: Solanum lycopersicum
Assay: Stimulation of hypocotyl length of Solanum lycopersicum cv. Tres Cantos (tomato) at 0.1 mM or 1 mM after 5 days relative to untreated control
Assay type: functional
Method in brief: as §1

Row | SMILES | Activity
29 | C=C1C(=O)O[C@H]2[C@H]1CCC(=C)[C@]13C[C@@H](O)C(=C)[C@]21OC(C)(C)O3 | inactive

Tested on: Allium cepa
Assay: Stimulation of germination of Allium cepa cv. Valenciana (onion) at 0.1 mM or 1 mM after 5 days relative to untreated control
Assay type: functional

Row | SMILES | Activity
30 | C=C1C(=O)O[C@H]2[C@H]1CCC(=C)[C@]13C[C@@H](O)C(=C)[C@]21OC(C)(C)O3 | inactive

Reference: ChEMBL document CHEMBL3045304, “Sesquiterpene lactones with potential use as natural herbicide models. 2. guaianolides” (2000)
